The M2OR odorant receptor database

The molecules below were run against T1, OR1A1 (Homo sapiens) (UniProt Q9P1Q5). Details: stereoisomer not certain.
T1 sequence (whole entry): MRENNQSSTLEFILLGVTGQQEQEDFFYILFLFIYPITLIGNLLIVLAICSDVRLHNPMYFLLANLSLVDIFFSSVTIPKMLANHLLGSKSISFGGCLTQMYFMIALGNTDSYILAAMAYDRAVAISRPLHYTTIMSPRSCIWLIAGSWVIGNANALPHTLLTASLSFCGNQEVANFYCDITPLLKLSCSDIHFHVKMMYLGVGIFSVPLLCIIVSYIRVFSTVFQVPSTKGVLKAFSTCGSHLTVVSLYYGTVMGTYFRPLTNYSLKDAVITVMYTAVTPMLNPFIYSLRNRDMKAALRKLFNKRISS
Procedure, shortened: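 Each receptor–molecule pair is labelled responsive or non-responsive (inactive) according to whether the original authors judged the measured signal statistically different from baseline. The data were taken from the main text and supplementary material of published papers and checked for typos and inconsistencies. Assay methods differed by source, with transient luciferase assays in mammalian cell lines being common.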

Odorant receptor agonist call, active:
CC(CC=O)CCCC(C)(C)O (configuration not stated)
C=CC(C)(O)CCC=C(C)CCC=C(C)C (configuration not stated)
C=C(C)C1CCC(C)C(=O)C1 (configuration not stated)
CCCCCC1=C(C)CCC1=O
CCCCCCCCCS

Odorant receptor agonist call, inactive:
CCCCOC(=O)C(C)OC(=O)CCC (configuration not stated)
CCOC(C)OCC
O=C1Cc2ccccc2O1
CCCCC(=O)C(C)=O
O=C(O)CCc1ccccc1
Cc1cccc(O)c1
CSCCC=O
CC(=O)Oc1ccccc1
C=CC(=O)CC
C=CC(=C)CCC=C(C)C
CCC(=O)C(C)S (configuration not stated)
CC(=O)C1=NCCS1
Cc1cnccn1
CC(=O)OCCC(C)C
CC(=O)OCC=C(C)C
CCC(C)C(=O)OC (configuration not stated)
C=CC(C)=CCC=C(C)CCC=C(C)C
CCC(=O)O
CCCCCCCC1CCCC(=O)O1 (configuration not stated)
CCCCCCCC(=O)OCC
COCCC(C)(C)S
CCCC(O)CC(=O)OCC (configuration not stated)
CCOC(=O)CC(C)C
CCc1ccc(O)c(OC)c1
Cc1occc1S
CC(=O)c1cnccn1
CCCCCCCCCO
CCC(C(=O)O)c1ccccc1 (configuration not stated)
CCC(C)CO (configuration not stated)
Cc1nccnc1C
CC(C)c1ccc(C=O)cc1
CCCCCCCCCC(=O)OCC
